In the array DNA melting data of Ke et al. (doi:10.1101/2024.01.08.574731):

Experiments:
[1] = melting temperature; fluorescence melt of hairpins on a sequencing array, two-state fit, raised by 9.35 °C to match UV melts; conditions: sodium 0.088 M
How it was run: (§1)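 Folding enthalpy and melting temperature were estimated with bootstrapped two-state fits and combined across four replicates by inverse-variance weighting, with fitted temperatures raised by 9.35 °C to match UV melts. The data were Cy3 fluorescence of library hairpins, with annealed Cy3 and quencher oligos, on a sequenced MiSeq flow cell in 50 mM Na-HEPES pH 8.0, 25 mM NaCl, imaged in 2.5 °C steps up to 60 °C and normalised to pre-quench Cy3 and control constructs.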

[2] = folding enthalpy; higher = less favourable; fluorescence melt of hairpins on a sequencing array, two-state fit; conditions: sodium 0.088 M
How it was run: as §1

| Sequence | Tm [1] [°C] | folding enthalpy [2] [kcal/mol] |
| --- | --- | --- |
| GCGTGGCGAAAGCCCCGC (((.(((....))).))) | 67.6 | -29.3 |
| GCGTGGCGAAAGCCGGGC ((..(((....)))..)) | 64.7 | -27 |
| GCGTGGCGAAAGCCTAGC ((..(((....)))..)) | 59.5 | -20.2 |
| GCGTGGCGAAAGCGCCGC (((..((....))..))) | 56.2 | -19.1 |
| GCGTGGCGAAAGCTAGGC ((.(.((....)).).)) | 52 | -20.4 |
| GCGTGGGAACGC ((((....)))) | 66.7 | -20.4 |
| GCGTGGGCACGC ((((....)))) | 57.3 | -24.7 |
| GCGTGTACGAAAGTACGC (((..(((....)))))) | 53.1 | -15 |
| GCGTGTCCGAAAGGACGC (((..(((....)))))) | 50.1 | -9.9 |
| GCGTGTGGAAACACACAC (.(((((....))))).) | 44.4 | -13.7 |
| GCGTGTGGAAACATACGC ((((.((....)).)))) | 58.8 | -39 |
| GCGTGTGGACGC ((((....)))) | 53.9 | -13.9 |
| GCGTTAACACGC ((((....)))) | 49.1 | -20.1 |
| GCGTTACCGAAAGGTCGC (((..(((....)))))) | 51.1 | -25.3 |
| GCGTTAGGAAACTAACAC (.(((((....))))).) | 35.9 | -16.2 |
| GCGTTAGGACGC ((((....)))) | 52.9 | -25.4 |
| GCGTTCACGAAAGTGCGC (((..(((....)))))) | 51.4 | -19.2 |
| GCGTTCGAAAGAAGACGC ((((((....)))..))) | 46.9 | -31.8 |
| GCGTTCGAAAGAAGCCGC ((((((....)))..))) | 35.9 | -22.7 |
| GCGTTCGAAAGAAGCGC ((((((....))).))) | 52.5 | -28.8 |
| GCGTTCGGAAACGAACAC (.(((((....))))).) | 45.5 | -13.7 |
| GCGTTCGTACGC ((((....)))) | 58.3 | -22.1 |
| GCGTTCTACGC ((((...)))) | 58.2 | -22.5 |
| GCGTTCTCGAAAGAGCGC (((..(((....)))))) | 51.1 | -34.3 |

| Sequence | Tm [1] [°C] | folding enthalpy [2] [kcal/mol] |
| --- | --- | --- |
| GCGTTCTTACGC ((((....)))) | 52.8 | -27 |
| GCGTTGCGAAAGCGAAGC ((.(.((....)).).)) | 54 | -20.4 |
| GCGTTGGCACGC ((((....)))) | 50 | -17.2 |
| GCGTTGGGAAACCAACAC (.(((((....))))).) | 42.5 | -14.4 |
| GCGTTGGGAAACTAGCGC (((.(.(....).).))) | 47.9 | -35.9 |
| GCGTTGGGACGC ((((....)))) | 55.2 | -24.9 |
| GCGTTTATACGC ((((....)))) | 55.7 | -27.7 |
| GCGTTTCGAAAGAAGCGC (((.(((....))).))) | 63.1 | -37.9 |
| GCGTTTCTACGC ((((....)))) | 53.8 | -23.3 |
| GCGTTTGAAAAAACGC ((((((....)))))) | 65.9 | -32.1 |
| GCGTTTGACGC ((((...)))) | 57.1 | -18.3 |
| GCGTTTGGAAACAGATGC ((.(.((....)).).)) | 30.1 | -17.6 |
| GCGTTTGGAAACGAATGC ((.((.(....).)).)) | 36 | -25.5 |
| GCGTTTTCACGC ((((....)))) | 54.2 | -24.6 |
| GCGTTTTTACGC ((((....)))) | 55.2 | -26.9 |
| GCTAAACGAAAGTTCAGC (((.(((....))).))) | 41.4 | -28.7 |
| GCTAAAGGAAACCTTAGC (((((.(....).))))) | 37.1 | -25.8 |
| GCTAAAGGAAACTTTAGC (((((((....))))))) | 53.7 | -37.4 |
| GCTAACGAAAGTTAGC ((((((....)))))) | 66.8 | -35.1 |
| GCTAACGAAAGTTCTAGC ((((((....)))..))) | 28.8 | -11.4 |
| GCTAACGAAAGTTTAAGC ((((((....)))..))) | 35.5 | -19 |
| GCTAACGAAAGTTTAGC ((((((....))).))) | 46.9 | -24.2 |
| GCTAACGGAAACATTAGC (((((.(....).))))) | 32.9 | -23.1 |
| GCTAAGCGAAAGCATGGC ((.(.((....)).).)) | 39.7 | -20.1 |

| Sequence | Tm [1] [°C] | folding enthalpy [2] [kcal/mol] |
| --- | --- | --- |
| GCTAAGCGAAAGCCTCGC ((.(.((....)).).)) | 29 | -10.7 |
| GCTAAGCGAAAGCCTTGC ((.(.((....)).).)) | 34.6 | -13.1 |
| GCTAAGCGAAAGCGAAGC (((..((....))..))) | 63 | -26.7 |
| GCTAAGCGAAAGCGGAGC (((..((....))..))) | 57.2 | -20.3 |
| GCTAAGCGAAAGCGTGGC ((.(.((....)).).)) | 57.1 | -16.1 |
| GCTAAGCGAAAGCTCGGC ((..(((....)))..)) | 39.7 | -19.7 |
| GCTAAGCGAAAGCTCTGC ((..(((....)))..)) | 31.4 | -15.8 |
| GCTAAGCGAAAGCTGCGC ((..(((....)))..)) | 58.3 | -21.1 |
| GCTAAGCGAAAGCTGGGC ((..(((....)))..)) | 52.9 | -17.7 |
| GCTAAGGGAAACCTTGGC ((.((((....)))).)) | 47.6 | -29.4 |
| GCTAAGGGAAACTTTAGC (((((.(....).))))) | 37.9 | -21.1 |
| GCTACAACGAAAGTTAGC (((..(((....)))))) | 33.4 | -18.6 |
| GCTACACCGAAAGGTAGC (((..(((....)))))) | 47.1 | -22.7 |
| GCTACAGAAATGTAGC ((((((....)))))) | 55.4 | -33.1 |
| GCTACAGCGAAAGCTAGC (((..(((....)))))) | 44.5 | -16.3 |
| GCTACAGGAAACTGCAGC (((.(((....))).))) | 44.5 | -28.3 |
| GCTACCACGAAAGTGAGC (((..(((....)))))) | 33.3 | -15.3 |
| GCTACCGGAAACGACAGC (((..((....))..))) | 27.5 | -15.8 |
| GCTACCTCGAAAGAGAGC (((..(((....)))))) | 30.1 | -16.3 |
| GCTACGCGAAAGCAGAGC (((..((....))..))) | 48.4 | -18.7 |
| GCTACGCGAAAGCCCAGC (((..((....))..))) | 33.3 | -6.89 |
| GCTACGCGAAAGCCTGGC ((.(.((....)).).)) | 34.4 | -13.4 |
| GCTACGCGAAAGCGAGGC ((..(((....)))..)) | 53.3 | -15.1 |
| GCTACGCGAAAGCGATGC ((..(((....)))..)) | 50 | -18.3 |

| Sequence | Tm [1] [°C] | folding enthalpy [2] [kcal/mol] |
| --- | --- | --- |
| GCTACGCGAAAGCGCGGC ((..(((....)))..)) | 51 | -16.1 |
| GCTACGCGAAAGCGCTGC ((..(((....)))..)) | 43.5 | -15.2 |
| GCTACGGGAAACCACAGC (((..((....))..))) | 36 | -21.4 |
| GCTACTGGAAACAGTGGC ((.((((....)))).)) | 51.7 | -38.3 |
| GCTAGACCGAAAGGTAGC (((..(((....)))))) | 44.1 | -19.2 |
| GCTAGACGAAAGTCCAGC (((.(((....))).))) | 47.6 | -24.9 |
| GCTAGAGGAAACCCTAGC (((((.(....).))))) | 41.4 | -31.2 |
| GCTAGCCGAAAGGCGAGC (((.(((....))).))) | 67.2 | -30.9 |
| GCTAGCGAAAGCTAGAGC ((((((....)))..))) | 55 | -13.2 |
| GCTAGCGAAAGCTCAGC ((((((....))).))) | 48.9 | -19.6 |
| GCTAGCGAAAGCTTAGC ((((((....))).))) | 52.5 | -22.1 |
| GCTAGCGGAAACGCTGGC ((.((((....)))).)) | 60.3 | -33.3 |
| GCTAGGCGAAAGCCAGC (((.(((....)))))) | 62.9 | -21.7 |
| GCTAGGCGAAAGCCATGC ((..(((....)))..)) | 53.5 | -17.7 |
| GCTAGGCGAAAGCGGAGC (((..((....))..))) | 42.4 | -20.1 |
| GCTAGGCGAAAGCTGAGC (((..((....))..))) | 53.6 | -18.2 |
| GCTAGGGGAAACCTTGGC ((.(.((....)).).)) | 34.4 | -23.8 |
| GCTAGGGGAAACTCTAGC (((((.(....).))))) | 47.7 | -34.8 |
| GCTAGTGGAAACACTAAC (.(((((....))))).) | 32.5 | -15.2 |
| GCTAGTGGAAACACTAGC (((((((....))))))) | 61.9 | -47.7 |
| GCTAGTGGAAACACTGGC ((.((((....)))).)) | 51.7 | -32.2 |
